Results taken from ChEMBL document CHEMBL2057132, “Structure-activity relationship of 2,2-dimethyl-2H-chromene based arylsulfonamide analogs of 3,4-dimethoxy-N-[(2,2-dimethyl-2H-chromen-6-yl)methyl]-N-phenylbenzenesulfonamide, a novel small molecule hypoxia inducible factor-1 (HIF-1) pathway inhibitor and anti-cancer agent” (Bioorg Med Chem, 2012).
Active and inactive are the calls of the source. The rule behind the calls is not given here.

How the values were obtained:
[1] = molecular target: T1, Hypoxia inducible factors; HIF-1-alpha, HIF-2-alpha (Homo sapiens, UniProt Q16665+Q99814); test: Inhibition of HIF1 transcriptional activity in human LN229 cells expressing VEGF-HRE-V6R and coexpressing luciferase, lac Z gene incubated for 1 hr in normoxia condition followed by 24 hrs in hypoxia condition by reporter gene assay; type: cell-based
In short: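 LN229 glioblastoma cells stably carrying a 6×VEGF-HRE bidirectional luciferase/lacZ reporter, 3 × 10^4 per well, grown 24 h normoxic in DMEM/10% FBS. Compound (serial dilutions in medium, 1% DMSO) added, 1 h normoxia, then 24 h at 1% O2, 37 °C. Lysate luciferase read by luminometer, as percent of untreated hypoxic cells. Triplicates, two independent experiments.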

[2] = Downregulation of HIF1alpha protein level in human LN229 cells expressing VEGF-HRE-V6R at 10 uM incubated for 1 hr in normoxia condition followed by 24 hrs in hypoxia condition by Western blot analysis relative to control; type: functional, cell-based; conditions: LN-229
In short: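 LN229-V6R cells (2 × 10^5 per 35 mm dish) grown 24 h under normoxia. Compounds given at 10 μM in medium with 1% DMSO, 1 h normoxia, then 24 h hypoxia (1% O2) at 37 °C. SDS lysis, 12.5% gel, nitrocellulose, anti-HIF-1α and β-actin blots, ECL. Densitometry as percent of untreated hypoxic control, normalized to β-actin.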

[3] = molecular target: T1, Hypoxia inducible factors; HIF-1-alpha, HIF-2-alpha; test: Inhibition of HIF1 transcriptional activity in human LN229 cells expressing VEGF-HRE-V6R and coexpressing lac Z gene at 10 uM incubated for 1 hr in normoxia condition followed by 24 hrs in hypoxia condition by luciferase reporter gene assay relative to control; values are per cent of control
[4] = Aqueous solubility of the compound at pH 7.4; type: physicochemical

| SMILES | IC50 [1] | inhibition [1] | Activity [2] | residual activity [3] | solubility [4] |
| --- | --- | --- | --- | --- | --- |
| CC(C)N(Cc1ccc2c(c1)C=CC(C)(C)O2)S(=O)(=O)c1cc(Cl)ccc1Cl | 16.8 µM | Dose-dependent effect |  |  |  |
| CC1(C)C=Cc2cc(CN(c3ccccc3)S(=O)(=O)c3ccccc3)ccc2O1 | 2.7 µM | Dose-dependent effect |  |  |  |
| COc1ccc(S(=O)(=O)N(Cc2ccc3c(c2)C=CC(C)(C)O3)C(C)C)cc1OC | 1.5 µM | Dose-dependent effect | 30% | < 5% |  |
| CC1(C)C=Cc2cc(CN(c3ccc(F)cc3)S(=O)(=O)c3ccc(F)cc3)ccc2O1 | 6.6 µM | Dose-dependent effect |  |  |  |
| CC(C)N(Cc1ccc2c(c1)C=CC(C)(C)O2)S(=O)(=O)c1ccc([N+](=O)[O-])cc1 | 3 µM | Dose-dependent effect |  |  |  |
| CC1(C)C=Cc2cc(CN(c3ccccc3)S(=O)(=O)c3cc(Cl)ccc3Cl)ccc2O1 | 3.3 µM | Dose-dependent effect |  |  |  |
| CC(C)N(Cc1ccc2c(c1)C=CC(C)(C)O2)S(=O)(=O)c1ccc(F)cc1 | 3.8 µM | Dose-dependent effect | inactive |  |  |
| COc1ccc(S(=O)(=O)N(Cc2ccc3c(c2)C=CC(C)(C)O3)c2ccccc2)cc1OC | 1.6 µM | Dose-dependent effect | inactive | < 5% | < 15 µg/mL |
| CC1(C)C=Cc2cc(CN(c3ccc(F)cc3)S(=O)(=O)c3cc(Cl)ccc3Cl)ccc2O1 | 8 µM | Dose-dependent effect |  |  |  |
| COc1ccc(S(=O)(=O)N(Cc2ccc3c(c2)C=CC(C)(C)O3)c2ccc(F)cc2)cc1OC | 3.2 µM | Dose-dependent effect | inactive | < 5% |  |
| CC1(C)C=Cc2cc(CN(c3ccccc3)S(=O)(=O)c3ccc(F)cc3)ccc2O1 | 4.8 µM | Dose-dependent effect |  |  |  |
| CC(C)N(Cc1ccc2c(c1)C=CC(C)(C)O2)S(=O)(=O)c1ccccc1 | 2.2 µM | Dose-dependent effect |  |  |  |
| CC1(C)C=Cc2cc(CN(c3ccc(F)cc3)S(=O)(=O)c3ccc([N+](=O)[O-])cc3)ccc2O1 | 4.8 µM | Dose-dependent effect |  |  |  |
| CC1(C)C=Cc2cc(CN(c3ccccc3)S(=O)(=O)c3ccc([N+](=O)[O-])cc3)ccc2O1 | 4.2 µM | Dose-dependent effect |  |  |  |
| CC1(C)C=Cc2cc(CN(c3ccc(F)cc3)S(=O)(=O)c3ccccc3)ccc2O1 | 7.2 µM | Dose-dependent effect |  |  |  |
